NR2E3 ag-1: human photoreceptor-specific nuclear receptor agonism | Q9Y5X4 | CHO-S Gal4-NCOR/VP16-NR2E3 two-hybrid, luciferase | inhibition of corepressor binding, % at 3.98 µM | actives 0.35% (n = 360,000) | AID 602229;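 active means inhibition above the mean of all tested compounds plus 3 SD, cut at about 70% in these data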;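 further: 0% = DMSO with NR2E3 transfected cells and 100% = cells lacking NR2E3 construct; higher means lower luciferase signal from less NR2E3 corepressor binding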
Target sequence (Q9Y5X4 whole entry, looked up, the tested form may be a part): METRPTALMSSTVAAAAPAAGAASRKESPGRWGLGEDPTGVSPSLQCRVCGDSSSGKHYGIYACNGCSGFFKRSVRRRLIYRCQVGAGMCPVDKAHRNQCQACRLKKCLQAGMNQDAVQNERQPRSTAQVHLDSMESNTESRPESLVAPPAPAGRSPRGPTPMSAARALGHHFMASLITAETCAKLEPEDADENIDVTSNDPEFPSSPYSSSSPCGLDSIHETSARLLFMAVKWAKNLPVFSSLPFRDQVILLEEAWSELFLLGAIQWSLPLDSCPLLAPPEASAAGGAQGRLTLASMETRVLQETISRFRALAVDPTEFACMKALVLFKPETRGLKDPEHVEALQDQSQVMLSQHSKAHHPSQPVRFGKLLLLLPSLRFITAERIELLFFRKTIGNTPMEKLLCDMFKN
PG9 Ab binder: small molecules binding HIV-1 gp120 antibody PG9. TR-FRET gp120-PG9 antibody binding. inhibition, % at 6.7 µM. actives 0.43% (n = 360,000); in the data active means inhibition above about 8.5%
Rev-erbA mod: modulates human Rev-erb alpha binding to DNA | P20393 | Rev-erbα–FITC-DNA binding, fluorescence polarization, 90 min | activity, % at 10 µM | actives 0.79% (n = 370,000) | AID 1259318;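 active means activity above about 14%, limit read from the data; passing the limit was not always enough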;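 further: 0% = DMSO wells with 35 nM protein and 100% = DMSO wells with 750 nM protein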
NR2E3 ag-2: NR2E3 (human) agonism. Q9Y5X4. GST-NR2E3/biotin-RetCOR TR-FRET, 1536-well. inhibition of corepressor binding, % at 4.78 µM. actives 0.12% (n = 320,000);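 active means percent inhibition above the cutoff of mean plus 3 SD of all tested compounds, set per screening campaign, cut at about 20% in these data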;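 further: 0% = DMSO wells and 100% = biotin wells as full block of FRET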
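System: GST-tagged NR2E3 plus biotinylated RetCOR corepressor; Buffer or medium: pH 7.5 Tris-based buffer; Probe or stimulus: RetCOR corepressor, biotinylated, 7 nM; Doses: compound at 4.8 µM, single dose; Schedule: 5 h incubation at 4 °C; Technique: time-resolved FRET; Evaluation: percent inhibition of TR-FRET ratio; Replication: one well per compound, singlicate testing.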
GalR3 antag: antagonists of human GalR3; inhibition, % at 3 µM; HEK293 GalR3-CNG cAMP membrane potential fluorescence; galR3 body fused to GalR1 C-terminus; O60755; AID 651719; actives 0.44% (n = 360,000);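 active means inhibition above the screen-wide average plus 3 SD, cut at about 13% in these data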;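 further: forskolin and galanin both at EC90 stimulate the cells; cAMP rise reported by CNG channel membrane potential dye signal; 0% = forskolin plus galanin with DMSO and 100% = forskolin alone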
PG9 binder conf: PG9 antibody binding, confirmed; inhibition, % at 6.7 µM; AID 651571; shares compounds with PG9 Ab binder; actives 90% (n = 1,500); TR-FRET PG9 antibody binding, biochemical; in the data active means inhibition above about 9%
PGV04 counter: binds control antibody PGV04 in PG9 binder counter-screen. shares compounds with PG9 Ab binder. TR-FRET PGV04 antibody-gp120 binding, biochemical. inhibition, % at 6.7 µM. actives 95% (n = 1,500); in the data active means inhibition above about 9.5%
PG9 bind DR: small molecules binding HIV-1 gp120 antibody PG9 | IC50, µM | 95 tested, under 10 active | TR-FRET PG9 antibody-gp120 binding inhibition | AID 651848 | shares compounds with PG9 Ab binder; in the data active means IC50 below about 10 µM
PGV04 binding DR: PGV04 binding, dose response counter-screen. TR-FRET binding to control antibody PGV04. shares compounds with PG9 Ab binder. actives 20% (n = 95). IC50, µM
PG126 DR counter: PG126 binding, dose response counter-screen. shares compounds with PG9 Ab binder. TR-FRET binding to antibody PG126, counterscreen. IC50, µM. actives 20% (n = 95). AID 651939
Active calls of the source: *; i = inactive; x = no result shown. Rows were chosen to be rich in hits. Some 1.8% of all compounds tested hit in one or more screens of this group. Unless noted, no stated cut-off is given here; in the data, active means IC50 below about 9 µM; inactive means the rest.

SMILES	NR2E3 ag-1	PG9 Ab binder	Rev-erbA mod	NR2E3 ag-2	GalR3 antag	PG9 binder conf	PGV04 counter	others
C[C@H]1[C@@H](NC(=O)/C=C/c2ccccc2)CC[C@@]23CCCN2C(=O)CCC[C@@H]13	x	x	3	x	x	x	x
C=CCN1C(=O)[C@H](CC(=O)NCCC(C)C)[C@@]2(C(=O)OCC)CCCC=C12	x	x	7	x	x	x	x
N#Cc1c(N)nc2c(c1-c1cccs1)CCCC2	-12	-1	2	2	-5	x	x
CCOC(=O)Cn1c(=NC(=O)CC)sc2c(C)cc(C)cc21	2	11*	2	-5	-4	15*	23*
COc1cc(OC)cc(C(=O)NCCNc2nc3cc(C)cc(C)c3cc2C#N)c1	-6	20*	0	6	-6	9.0*	23*
O=C(CCc1nc2sc3c(c2c(=O)[nH]1)CCCC3)Nc1ccccc1Cl	27	17*	4	-2	-3	19*	34*
COC(=O)Cc1c(C)c2c(O)cc(C)cc2oc1=O	10	10*	-1	1	-1	18*	18*	PG9 bind DR=i;PGV04 binding DR=i;PG126 DR counter=i
N#C/C(=C(/O)COC(=O)COc1cccc(Br)c1)c1nc2ccccc2[nH]1	-15	12*	7	1	-6	19*	31*
CC(=O)O[C@]1(C(C)=O)CCC2C3C=C(Cl)C4=CC(=O)CC[C@]4(C)C3CC[C@@]21C (some centres undefined)	x	x	4	x	x	x	x
Cn1c(=O)c2c(SCC(=O)Nc3ccccc3F)nc(C3CC3)nc2n(C)c1=O	-32	1	1	-2	3	x	x
COc1ccc(Cl)cc1S(=O)(=O)N1CCN=C1C	20	1	0	0	x	x	x
CN1C(=O)c2cc(NC(=O)Nc3ccccc3)ccc2OC[C@H]2O[C@@H](CC(=O)NCC(F)(F)F)CC[C@@H]21	x	x	10	x	x	x	x
O=C(OCc1ccc(CSc2nnc(-c3cccc4ccccc34)o2)cc1)c1ccc(F)cc1	x	x	-2	x	x	x	x
CC(C)[C@H](NC(=O)Cc1ccccc1)C(=O)OCc1cc(=O)n2c(n1)sc1ccccc12	15	9.6*	-9	5	3	17*	21*
Cc1ccc2nc3sc(C(=O)N4CCN(C)CC4)cc3cc2c1	x	x	-9	x	x	x	x
Cc1ccc(-c2nc3n(n2)Cc2ccccc2-3)cc1	-110	1	-1	3	-2	x	x
CCCc1cc(=O)oc2cc(C)cc(O)c12	-8	9.3*	-1	4	-9	14*	19*
CN(C)S(=O)(=O)c1cccc(C(=O)N/N=C\c2ccccc2[N+](=O)[O-])c1	x	x	-1	x	x	x	x
COC(=O)[C@]12C[C@H](CC(=O)NCc3cccs3)C(=O)N(Cc3cccc4ccccc34)C1=C[C@H](C(C)(C)C)O[C@@H]2C	x	x	2	x	x	x	x
Oc1c(I)cc(Cl)c2cccnc12	4	-3	-6	-3	0	x	x
CCOc1ccc(C(=O)OCC(=O)NCCNC(=O)COC(=O)c2ccc(OCC)cc2)cc1	8	9.1*	-1	1	5	14*	17*
COCCCNC(=O)C[C@H]1C[C@@]2(C(=O)OC)C(=C[C@H](C(C)C)O[C@@H]2C2CC2)N(Cc2ccc3c(c2)OCO3)C1=O	x	x	-1	x	x	x	x
Cc1ccc(CN2CCS(=O)(=O)CC2)cc1	-23	11*	0	0	2	6	13*
CCN(CC)c1ccc2nc3c4ccccc4c(=O)cc-3oc2c1	x	-12	-1	x	-17	x	x
Nc1nc2c(ncn2[C@@H]2O[C@H](C(=O)N[C@H](Cc3ccccc3)C(=O)NC3CCCCC3)[C@@H](O)[C@H]2O)c(=O)[nH]1	x	-2	6	x	1	x	x
SMILES	NR2E3 ag-1	PG9 Ab binder	Rev-erbA mod	NR2E3 ag-2	GalR3 antag	PG9 binder conf	PGV04 counter	others
COc1ccc2nc(SCC(=O)NC3CC3)c(C#N)cc2c1	-6	20*	6	15	-8	26*	47*
CC(=O)CC[C@@H]1CC[C@]2(CCCN(C(=O)C3CCCCC3)C2)O1	x	x	-1	x	x	x	x
CO[C@H]1C[C@H](O[C@H]2[C@H](C)[C@@H](O[C@@H]3O[C@H](C)C[C@H](N(C)C)[C@H]3O)[C@@H](C)C[C@]3(CO3)C(=O)[C@H](C)[C@@H](O)[C@@H](C)[C@@H](C)OC(=O)[C@@H]2C)O[C@@H](C)[C@@H]1O	x	x	2	x	x	x	x
Cc1cccc(C(=O)OCC(=O)c2ccc3c(c2)NC(=O)CO3)c1	26	15*	8	x	-9	16*	27*
O=C(CCc1nc2sc3c(c2c(=O)[nH]1)CCCC3)NCCOc1ccccc1	-27	24*	-4	-2	-2	24*	47*
NS(=O)(=O)c1cc2c(cc1Cl)CN(C1CCCCC1)C2=O	x	x	-7	x	x	x	x
O=C(Nc1ccc(F)cc1)N[C@@H]1C[C@@H]2O[C@H](CO)CC[C@@H]2O[C@@H]1CCc1ccc(C2=CCCC2)cc1	x	x	4	x	x	x	x
O=C(NCCc1ccccc1)OCc1cn(Cc2ccc(F)c(F)c2)nn1	x	x	4	x	x	x	x
N#Cc1cnn2c(N)c(-c3ccc(Cl)cc3)cnc12	-42	16*	1	1	-2	24*	43*
CCn1c(SCC(=O)Nc2nc3ccccc3s2)nnc1-c1ccc(Br)cc1	14	21*	-1	0	-4	23*	35*
COc1cc2c(cc1OC)-c1cc(Nc3ccc(F)cc3)nc(=O)n1CC2	0	-1	1	0	9	x	x
CCOC(=O)C1=C(C)NC(SCC(N)=O)=C(C#N)C1c1ccccc1 (centres undefined)	-12	14*	5	-1	-4	8	10*
COc1ccc(C(=O)COC(=O)CCN=C2NS(=O)(=O)c3ccccc32)c(OC)c1	-32	17*	2	-2	-3	31*	45*
CCCCn1c(NC(=O)c2ccco2)c(S(=O)(=O)c2ccc(C)cc2)c2nc3ccccc3nc21	-18	18*	-5	x	-4	21*	25*
Cc1ccc(Nc2nc(NCC3CC3)nc3ccsc23)c(C)c1	-3	1	0	x	-8	x	x
COc1cccc(-n2nnnc2SCC(=O)Nc2ccc(C(C)=O)cc2)c1	1	16*	14	7	-5	24*	39*
COc1ccc(-c2noc(CCC(=O)NCC3CCCO3)n2)cc1OC (centres undefined)	14	11*	0	-1	-5	4	7
